This sample holds only a part of the variants without activity.

The values that follow come from the RNAGym collection of RNA variant scans (doi:10.1126/science.aae0568).

The labels stand for the following.
B1: tRNA (parent)
chain: GUUCCGUUGGCGUAAUGGUAACGCGUCUCCCUCCUAAGGAGAAGACUGCGGGUUCGAGUCCCGUACGGAACG

The variants in the data set derive from B1. The experiment in a line: yeast fitness relative to wild type (ratio to wild type); higher = fitter; tRNA-Arg(CCU), competitive growth, 37 C, YPD. A digest of the protocol:
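Genotype frequency changes were the basis for Darwinian fitness relative to wild type. The frequencies came from 100-nucleotide paired-end sequencing of gene amplicons from the start population and each end population of pooled yeast strains with tRNA-Arg(CCU) gene variants at the native locus. Competition ran in YPD at 37°C for 24 hours in six replicates, genotypes needed ≥ 100 starting reads, and estimates < 0.5 were set to 0.5.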
A42G C61A: the yeast fitness stood at 0.553. With A43U C46A the figure was 0.98; with A43U C46G, 0.829. The result for A42G A70U reads 0.941; that for A42U A65G C66G G68A, 0.551.

For A42U C61U C62U, the yeast fitness amounted to 0.612. Take A42C U59A: the yeast fitness turned out to be 0.764.

As to A42C U59G, the yeast fitness was determined as 0.752. Take A43G A45C G51A: the yeast fitness is at most 0.5. Regarding A42U G68A, the yeast fitness was 0.927. Regarding A42U G51C C62U C66U, the yeast fitness was 0.708. Consider A42C A45U C46U, for which the yeast fitness turned out to be 0.861. Take G41C C60U U64G: the yeast fitness is at most 0.5. Consider A42G G44C C49U A57C, for which the yeast fitness is at most 0.5. The result for G41A U47A C49U U59C G67C A70U reads 0.532; that for A43U A65U C66A, at most 0.5; that for A42G U54A U59A, 0.541. The result for A43G G56C A69U reads 0.683; that for A42C G63C, 0.681. With A43C C55A A57C the figure was at most 0.5; with A43C A45G, 1.02; with A43C A45U, 0.973. Take A42U G48A: the yeast fitness amounted to 0.895. The result for A42U G52A C62U reads 0.754; that for A42G A43C, 1.17. The result for A42G A43U reads 1.03; that for A42C A57C, 0.62; that for A42C A57U, 0.688. With G41C G51C the figure was 0.52; with A43G G58C C62U, 0.537. Take A43G U54C: the yeast fitness is 0.905. The result for A42U G58A reads 0.939; that for A42U G58C, 0.924. The result for A43U C46G U54A reads 0.538.

With A42G U54G, the yeast fitness is 0.562. The result for G41C A43C C66A reads 0.699; that for G41A U53G U59A C62G, at most 0.5; that for A43G C61U, 0.887. The result for G41C G48C reads 0.813. The result for G41C G48C A69C reads 0.606; that for A42U A69C, 0.959; that for A42U A69G, 1.11. Consider A42G G58A, for which the yeast fitness was determined as 0.879. With A42C G50A U64A the figure was at most 0.5. The result for A43C G68C reads 0.72. For A42G C49G U54C G63C, the yeast fitness came out at 0.524. The result for A43G C46U reads 0.92; that for A42U A45U C49G U53A, at most 0.5. As to G41A C62A A70C, the yeast fitness was at most 0.5.

In the case of A42C C61U, the yeast fitness turned out to be 0.668. A43G C49U: the yeast fitness amounted to 0.9.

G41A C61A: the yeast fitness was found to be 0.742. The result for A43G A57C A65U reads 0.511; that for A42U G48C C61A, 0.643; that for A42U G63A G68C A69C, at most 0.5.

As to A42C G51A, the yeast fitness was determined as 0.849.

Turning to G41U C46A A70U, the yeast fitness worked out at 0.632. With A42G C62U A69C the figure was 0.696; with A42U C49G C55A, at most 0.5.

For the variant A43G C55U C66G, the yeast fitness was found to be 0.626.

Regarding G41C A43C A45U C49G U53G A69C, the yeast fitness is at most 0.5.

With A42U A57G G58A A70U, the yeast fitness was at most 0.5. Consider A43C G48C, for which the yeast fitness stood at 0.933. For the variant A42U C61U, the yeast fitness is 0.827.

A42C C46G A65U: the yeast fitness was at most 0.5. With A42G A45G U47C G51C the figure was at most 0.5; with A43G A57C, 0.525. With A42C U53A U54A, the yeast fitness is at most 0.5. With A42C A69C A70U, the yeast fitness worked out at 0.721.

With A42G C46U, the yeast fitness was found to be 0.974. As to G41C G52C A69C, the yeast fitness was at most 0.5. The result for A43U A57C G58A reads at most 0.5; that for A42G C49U G51A, 0.535. With A43G A45U C46U the figure was 0.604; with A42U G52A, 0.808; with A42C U64G, 0.596. The result for A43C C62U A65U reads 0.591; that for A43C G52A C55U C60A, at most 0.5. Turning to G41A C62A, the yeast fitness is 0.777. The result for G41A C62U reads 0.844; that for A42C A45C G52C, at most 0.5; that for A42C C49A C66A, at most 0.5. The result for A42G C66A reads 0.599; that for A42C C62U C66U, 0.507. With A42U A43G the figure was 0.88; with A42U G63A G68C, 0.544. Turning to A43C G52A A69U, the yeast fitness is 0.508. With A42G C61U G63C the figure was at most 0.5; with A43G C61U A65U, 0.567; with A43G G58A A65C C66U, at most 0.5. The result for A42U G67C reads 0.69.

Take A42U G63A: the yeast fitness is 0.868.

For the variant A42U G63U, the yeast fitness stood at 0.701.

For the variant A43C G50A G67A, the yeast fitness was at most 0.5. The result for A43C G52A reads 0.887; that for A43C G63C, 0.692. A43C G63A: the yeast fitness worked out at 0.929. The result for G41C C55A reads 0.617; that for G41C C55U, 0.787; that for A43G G58U, 0.707. For A43C U54C, the yeast fitness was 0.876. The result for A42U C49U G51A reads 0.665. The result for A43G U59C A70C reads 0.658. The result for A42G C55U A65C reads 0.535; that for A42G G51C, at most 0.5.

In the case of A42G G51A, the yeast fitness came to 0.822. With G41C U64G the figure was 0.735.

In the case of G41C A45G G63A C66G G67C, the yeast fitness was at most 0.5.

As to A42U A57G, the yeast fitness is 0.905. The result for A42U A57C reads 0.681; that for A43G G51C U54A A57C, at most 0.5; that for A43C C62A G63A C66G A69G, at most 0.5. Consider A42C U54A G67C A69U, for which the yeast fitness was determined as 0.571. Regarding A43C C46A G67A, the yeast fitness was determined as 0.538. The result for G41C C62A reads 0.713; that for G41C A43G U54A C66U, at most 0.5; that for A42C A69U, 0.927. The result for A42C A69G reads 0.97; that for A42C A70U, 1.02; that for G41C A42C, 0.565. The result for G41C A42U reads 0.79. Turning to A42C, the yeast fitness worked out at 0.967. With A42U the figure was 0.978; with A42G, 0.934. The result for A43G G48C reads 0.829. With A43C C61U the figure was 0.956; with A43C C61A, 0.776; with A42U G50A C60G, 0.614. On to G41A G50A C60U C66G, for which the yeast fitness was at most 0.5. With A42C C46G C66A, the yeast fitness stood at 0.552. The result for A42U C46G G52C C62A reads at most 0.5.

On to G41C C62U A69C, for which the yeast fitness is 0.619. The result for G41A C62U A69U reads 0.619. With A42G C49U U59C C61U the figure was at most 0.5.

Regarding G41A G44C C61G, the yeast fitness was at most 0.5. For the variant G41C C55A A69U, the yeast fitness was at most 0.5. The result for A43G U47A C49A reads 0.531; that for A43G A45C C46U, 0.578. With A42U G51C, the yeast fitness worked out at 0.567. For A42U A43G G48C U53A A65U A70C, the yeast fitness is at most 0.5. With A42U A57C A65U the figure was 0.589; with G41C A57U U64C, at most 0.5; with A42C C55U, 0.744.

As to A42C C55G, the yeast fitness stood at 0.612. With A42C C60U the figure was 0.749; with A42C C66U, 0.816; with A42G C61A C66A, at most 0.5. On to A43G C61A G67A, for which the yeast fitness is at most 0.5. The result for A42G U59A reads 0.939. Consider A42G U59C, for which the yeast fitness stood at 0.714. The result for A42U U59C U64A reads at most 0.5; that for A43C U47A G58C, 0.689. The result for A43G C55U C61U reads 0.543; that for A42G G67U, 0.633; that for A42U C55U, 0.709.

With A43G C46G G56C, the yeast fitness was at most 0.5. In the case of G41A U47C, the yeast fitness is 0.931.

As to A42C A45G, the yeast fitness was found to be 0.95.

For the variant G41A G63A, the yeast fitness was 0.893. In the case of G41A G63C, the yeast fitness came out at 0.715. The result for G41U A45U C49U C61G reads at most 0.5. The result for A42C G67A reads 0.833. With A42C A43U G56C C66U the figure was at most 0.5; with A43G U47A C55A, at most 0.5. On to A42U U54A G58C, for which the yeast fitness was determined as 0.599. With A42U G48A A65U the figure was 0.706.

For A42U C61G A65U, the yeast fitness is at most 0.5.
